The subject of the assay is ABCG2-transfected HEK293 cells. The assay can be described thus: Sensitization of ABCG2-transfected cells to mitoxantrone, MTT assay. It counts as cell-based, human. To be noted: no chalcone. A digest of the protocol: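 ABCG2-transfected (resistant) and empty-vector (sensitive) HEK293 cells seeded at 1 × 10^4 cells/well and incubated overnight. Then grown 72 h at 37°C, 5% CO2 with increasing mitoxantrone; resistant cells ran with or without 1 μM test compound. Survival read by MTT against 0.1% DMSO medium controls. At least three replicates; mitoxantrone IG50 from fitted curves.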
(Tetrazolium assays rely on reduction of a dye to a coloured formazan, in cell work by metabolically active cells.)

For `O=C1c2c(O)ccc(O)c2C(=O)c2c(NCCNCCO)ccc(NCCNCCO)c21` [mitoxantrone, Mitoxantrone], the “IG50 of mitoxantrone, resistant cells” value (ABCG2-transfected resistant cells) came to 82.8 ± 21.7 nM. The “IG50 of mitoxantrone, sensitive control cells” value (sensitive control HEK293 cells (empty vector)) turned out to be 14.5 ± 3.6 nM.
